Here are results for 3 molecules from ChEMBL document CHEMBL1131161 (J Med Chem, 1998).

Experiment [1] concerns the target T1, Androgen receptor (Homo sapiens, UniProt P10275).
T1 sequence (P10275 whole entry): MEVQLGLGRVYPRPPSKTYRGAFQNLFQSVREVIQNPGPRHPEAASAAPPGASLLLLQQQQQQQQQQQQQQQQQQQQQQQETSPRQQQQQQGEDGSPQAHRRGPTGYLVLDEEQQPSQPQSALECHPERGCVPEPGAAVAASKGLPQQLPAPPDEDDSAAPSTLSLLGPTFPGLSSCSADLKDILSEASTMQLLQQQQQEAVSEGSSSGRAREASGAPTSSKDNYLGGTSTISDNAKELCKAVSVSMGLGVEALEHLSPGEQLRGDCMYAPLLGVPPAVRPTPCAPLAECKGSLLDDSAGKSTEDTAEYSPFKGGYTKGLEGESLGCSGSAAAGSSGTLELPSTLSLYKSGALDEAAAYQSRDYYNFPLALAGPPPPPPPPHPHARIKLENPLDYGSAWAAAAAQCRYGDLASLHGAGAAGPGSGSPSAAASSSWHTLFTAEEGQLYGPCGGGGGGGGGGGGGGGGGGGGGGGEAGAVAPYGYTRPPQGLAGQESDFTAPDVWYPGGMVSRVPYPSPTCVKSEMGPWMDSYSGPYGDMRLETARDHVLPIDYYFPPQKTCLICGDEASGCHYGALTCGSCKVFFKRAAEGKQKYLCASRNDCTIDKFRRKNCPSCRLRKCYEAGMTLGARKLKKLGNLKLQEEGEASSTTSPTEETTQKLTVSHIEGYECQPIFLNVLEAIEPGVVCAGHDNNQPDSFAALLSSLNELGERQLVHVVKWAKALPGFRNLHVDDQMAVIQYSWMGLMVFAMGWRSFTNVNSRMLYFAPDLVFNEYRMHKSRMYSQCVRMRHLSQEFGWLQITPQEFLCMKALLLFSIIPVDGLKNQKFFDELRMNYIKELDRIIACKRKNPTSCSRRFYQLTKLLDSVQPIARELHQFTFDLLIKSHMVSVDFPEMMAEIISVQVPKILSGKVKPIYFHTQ

Experiment [2] addresses T1, Androgen receptor. In words: Inhibitory activity (IC50) against human androgen receptor expressed in CV-1 cells. Type of experiment: cell-based. The method, boiled down: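 Cotransfection assays in CV-1 cells with a luciferase reporter, read as normalized LUC expression. In antagonist mode, the reference agonists were DHT for hAR, dexamethasone for hGR and aldosterone for hMR. Antagonist efficacy was expressed as the percent of maximal inhibition of the agonist. Values are means of at least three separate experiments in triplicate, or of two experiments.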

The target in experiment [3] is T1, Androgen receptor. This is another data set of the same source.

Usually Ki stands for the dissociation constant of the complex between target and ligand, obtained from inhibition or displacement. A higher Ki goes with a looser hold on the target. The term IC50 denotes the point on the concentration scale where inhibition reaches its midpoint. In the case of `CC1=CC(C)(C)Nc2ccc3c(c21)/C(=C/c1cc(F)ccc1F)Oc1ccccc1-3`, affinity in experiment [1] was put at a Ki of 887 nM. For the same molecule, the half-maximal inhibitory concentration (IC50) in experiment [2] stood at 1600 nM.
`CC1=CC(C)(C)Nc2ccc3c(c21)/C(=C/c1ccccc1C)Oc1ccccc1-3` came in with a 50% inhibitory concentration (IC50) in experiment [3] of 1060 nM. For the same molecule, the Ki in experiment [1] amounted to 844 nM.
In turn, `CC1=CC(C)(C)Nc2ccc3c(c21)/C(=C/c1ccc(F)c(F)c1)Oc1ccccc1-3` gave a Ki in experiment [1] greater than 1000 nM. In addition, the half-inhibitory concentration (IC50) in experiment [2] came to 916 nM.
